Measurements reported in ChEMBL document CHEMBL1122125, “Synthesis and in vivo antitumor activity of potential 5-fluorouracil prodrugs” (1982).

Tests used:
Type in all cases: functional
Mus musculus [1] = test: Percent increase in life span against P-388 leukemia in mice was determined at a dose of 85 mg/kg; settings: P388
Method in brief: (§1)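 Male B6D2F1J mice, 5 per dose group, received 10⁶ P-388 cells ip on day 0. Dosing was ip qd × 4 on days 1-4 in sterile saline, or 10% Tween 80 for the butyl thioether. Median survival times of treated (T) and untreated control (C, 10-17 mice) groups were compared: %ILS = [(T/C) − 1]100. Weights taken on days 1 and 7.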

Mus musculus [2] = test: Antitumor activity was determined for survival range of mice against P-388 leukemia in mice at a dose of 170 mg/kg
Method in brief: (§2)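 Male B6D2F1J mice implanted ip with 10⁶ P-388 cells on day 0; test agents given ip on days 1–4 (qd × 4) in sterile saline, or in 10% Tween 80 for the lipophilic thioether. Groups of 5 treated mice, with 10–17 untreated controls per experiment. Mice weighed on days 1 and 7 to give the 7-day weight change in g and %. Survival recorded in days as median and range.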

Mus musculus [3] = test: Antitumor activity was determined for survival range of mice against P-388 leukemia in mice at a dose of 680 mg/kg; method in brief: as §2
Mus musculus [4] = test: Percent increase in life span against P-388 leukemia in mice was determined at a dose of 75 mg/kg; settings: P388; method in brief: as §1
Mus musculus [5] = test: Antitumor activity was determined for median survival of mice against P-388 leukemia in mice at a dose of 170 mg/kg; method in brief: as §2
Mus musculus [6] = test: Antitumor activity was determined for average weight on day 1 against P-388 leukemia in mice at a dose of 340 mg/kg
Method in brief: (§3)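 Male B6D2F1J mice, groups of 5, inoculated ip with 10⁶ P-388 cells on day 0. Drug given ip on days 1-4 (qd × 4) in sterile saline, or in 10% Tween 80 for the poorly water-soluble thioether. Average weight per mouse recorded on day 1, with reweighing on day 7 for percent weight change. Untreated control groups had 10-17 animals per experiment.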

Mus musculus [7] = test: Antitumor activity was determined for average 7-day weight change against P-388 leukemia in mice at a dose of 680 mg/kg
Method in brief: (§4)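 Male B6D2F1J mice given 10⁶ P-388 cells ip on day 0, then treated ip once daily on days 1-4 (qd × 4), 5 mice per dose group. Compounds dosed in sterile saline, except one lipophilic thioether given in 10% Tween 80. Mice weighed on days 1 and 7; mean weight per mouse on day 1 and 7-day weight change reported in g and as percent.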

Mus musculus [8] = test: Antitumor activity was determined for median survival of mice against P-388 leukemia in mice at a dose of 85 mg/kg; method in brief: as §2
Mus musculus [9] = test: Antitumor activity was determined for average 7-day weight change against P-388 leukemia in mice at a dose of 85 mg/kg; method in brief: as §4
Mus musculus [10] = test: Percent increase in life span against P-388 leukemia in mice was determined at a dose of 170 mg/kg; settings: P388; method in brief: as §1
Mus musculus [11] = test: Antitumor activity was determined for 7-day average percent weight change against P-388 leukemia in mice at a dose of 150 mg/kg; method in brief: as §4
Mus musculus [12] = test: Antitumor activity was determined for average weight on day 1 against P-388 leukemia in mice at a dose of 300 mg/kg; method in brief: as §3
Mus musculus [13] = test: Antitumor activity was determined for survival range of mice against P-388 leukemia in mice at a dose of 85 mg/kg
Method in brief: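 Male B6D2F1J mice, 5 per dose group, implanted ip with 10⁶ P-388 leukemia cells on day 0. Drug given ip daily on days 1-4 (qd × 4) in sterile saline, or in 10% Tween 80 for the butyl thioether. Survival range recorded in days. Untreated control groups had 10-17 animals per experiment. Mice weighed on days 1 and 7.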

Mus musculus [14] = test: Antitumor activity was determined for median survival of mice against P-388 leukemia in mice at a dose of 600 mg/kg; method in brief: as §2
Mus musculus [15] = test: Antitumor activity was determined for average weight on day 1 against P-388 leukemia in mice at a dose of 680 mg/kg; method in brief: as §3
Mus musculus [16] = test: Antitumor activity was determined for median survival of mice against P-388 leukemia in mice at a dose of 300 mg/kg; method in brief: as §2
Mus musculus [17] = test: Antitumor activity was determined for average weight on day 1 against P-388 leukemia in mice at a dose of 85 mg/kg; method in brief: as §3
L1210 = test: Evaluated for cytotoxicity against L1210 mouse leukemia cells; settings: read-out: ID50 (the source's name)
Method in brief: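 L1210 murine leukemia cells in Eagle's minimal essential medium with 15% fetal calf serum, streptomycin (100 μg/mL), penicillin (100 units/mL) and 0.05 mM 2-mercaptoethanol. Cells counted by Coulter counter after 48 h exposure. ID50 is the 50% growth-inhibitory dose. Triplicate assays, standard deviation ±10%.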

Mus musculus [18] = test: Antitumor activity was determined for average 7-day weight change against P-388 leukemia in mice at a dose of 600 mg/kg; method in brief: as §4
Mus musculus [19] = test: Antitumor activity was determined for survival range of mice against P-388 leukemia in mice at a dose of 340 mg/kg; method in brief: as §2
Mus musculus [20] = test: Antitumor activity was determined for survival range of mice against P-388 leukemia in mice at a dose of 600 mg/kg; method in brief: as §2
Mus musculus [21] = test: Antitumor activity was determined for 7-day average percent weight change against P-388 leukemia in mice at a dose of 85 mg/kg; method in brief: as §4
Mus musculus [22] = test: Antitumor activity was determined for average 7-day weight change against P-388 leukemia in mice at a dose of 150 mg/kg; method in brief: as §4
Mus musculus [23] = test: Percent increase in life span against P-388 leukemia in mice was determined at a dose of 600 mg/kg; settings: P388; method in brief: as §1
Mus musculus [24] = test: Antitumor activity was determined for average 7-day weight change against P-388 leukemia in mice at a dose of 340 mg/kg; method in brief: as §4
Mus musculus [25] = test: Antitumor activity was determined for 7-day average percent weight change against P-388 leukemia in mice at a dose of 170 mg/kg; method in brief: as §4
Mus musculus [26] = test: Antitumor activity was determined for average 7-day weight change against P-388 leukemia in mice at a dose of 75 mg/kg; method in brief: as §4
Mus musculus [27] = test: Antitumor activity was determined for median survival of mice against P-388 leukemia in mice at a dose of 75 mg/kg; method in brief: as §2
Mus musculus [28] = test: Antitumor activity was determined for average weight on day 1 against P-388 leukemia in mice at a dose 75 of mg/kg; method in brief: as §4
Mus musculus [29] = test: Percent increase in life span against P-388 leukemia in mice was determined at a dose of 150 mg/kg; settings: P388; method in brief: as §1
Mus musculus [30] = test: Antitumor activity was determined for 7-day average percent weight change against P-388 leukemia in mice at a dose of 680 mg/kg; method in brief: as §4
Mus musculus [31] = test: Antitumor activity was determined for survival range of mice against P-388 leukemia in mice at a dose of 300 mg/kg; method in brief: as §2
Mus musculus [32] = test: Antitumor activity was determined for median survival of mice against P-388 leukemia in mice at a dose of 150 mg/kg; method in brief: as §2
Mus musculus [33] = test: Antitumor activity was determined for 7-day average percent weight change against P-388 leukemia in mice at a dose of 300 mg/kg; method in brief: as §4
Mus musculus [34] = test: Antitumor activity was determined for average 7-day weight change against P-388 leukemia in mice at a dose of 300 mg/kg; method in brief: as §4
Mus musculus [35] = test: Antitumor activity was determined for average weight on day 1 against P-388 leukemia in mice at a dose of 170 mg/kg; method in brief: as §3

Which results are given for `CC[C@H]1OC(n2cc(F)c(=O)[nH]c2=O)[C@H](O)[C@@H]1O` (stereo partly specified)?
ILS at 85 mg/kg (Mus musculus [1]): 18%; Survival range (Mus musculus [2]): 13; Survival range (Mus musculus [3]): 16; ILS at 75 mg/kg (Mus musculus [4]): 36%; Survival median (Mus musculus [5]): 14; Average weight (Mus musculus [6]): 27.8 g mouse-1; Average weight (Mus musculus [7]): -1.4 g mouse-1; Survival median (Mus musculus [8]): 13; Average weight (Mus musculus [9]): 1.2 g mouse-1; ILS at 170 mg/kg (Mus musculus [10]): 27%; Weight change (Mus musculus [11]): 7%; Average weight (Mus musculus [12]): 23.2 g mouse-1; Survival range (Mus musculus [13]): 13; Survival median (Mus musculus [14]): 18; Average weight (Mus musculus [15]): 25.8 g mouse-1; Survival median (Mus musculus [16]): 17; Average weight (Mus musculus [17]): 26.2 g mouse-1; IC50 (L1210): 19 µM; Average weight (Mus musculus [18]): -2.4 g mouse-1; Survival range (Mus musculus [19]): 15; Survival range (Mus musculus [20]): 17; Weight change (Mus musculus [21]): 5%; Average weight (Mus musculus [22]): 1.8 g mouse-1; ILS at 600 mg/kg (Mus musculus [23]): 63%; Average weight (Mus musculus [24]): 1.4 g mouse-1; Weight change (Mus musculus [25]): 6%; Average weight (Mus musculus [26]): 2 g mouse-1; Survival median (Mus musculus [27]): 15; Average weight (Mus musculus [28]): 21.8 g mouse-1; ILS at 150 mg/kg (Mus musculus [29]): 54%; Weight change (Mus musculus [30]): -5%; Survival range (Mus musculus [31]): 17; Survival median (Mus musculus [32]): 17; Weight change (Mus musculus [33]): 3%; Average weight (Mus musculus [34]): 0.6 g mouse-1; Average weight (Mus musculus [35]): 26.4 g mouse-1
